# This is a sample that favours compounds with a hit; in the whole collection about 2.9% have one here.
# ADAM10 inh: inhibits human ADAM10; O14672; recombinant ADAM10, EDANS/DABCYL FRET peptide cleavage, 3 h; inhibition, % at 7 µM; 370,000 tested, 0.62% active; AID 720582;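 active means inhibition above a per-campaign cutoff equal to the mean of compounds falling between control-based bounds plus 3 SD, cut at about 20% in these data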;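 further: 0% = DMSO wells while the 100% control is not disclosed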
# Arrestin-AP2 inh: blocks beta-arrestin peptide binding to AP2 adaptin | FITC-arrestin peptide / GST-AP2 beads, flow cytometry; AP2 beta2 appendage carries R879A mutation | inhibition, % at 10 µM | 340,000 tested, 0.31% active;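 active means inhibition above a set limit, near 3 SD of compounds lacking own fluorescence, cut at about 54% in these data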;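 further: plate controls were DMSO wells for no effect and 5 µM unlabelled arrestin peptide for full effect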
#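 System: GST-AP2 R879A glutathione beads; medium: PBS, Tween 20 0.05%, BSA 0.1%; reagent: fluorescein-tagged arrestin peptide at 50 nM final; schedule: pre-incubation 12 min, peptide binding 1 h, room temperature; detection: flow cytometry, FL1 (488/535 nm); read-out: inhibition as reduced fluorescein signal on beads, percent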
# ADAM17 inh: inhibits human ADAM17; P78536; recombinant ADAM17, EDANS/DABCYL FRET peptide cleavage; inhibition, % at 6.95 µM; 370,000 tested, 0.83% active; AID 720648;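 active means inhibition above the mean of compounds lying between control limits plus 3 SD, set per campaign, cut at about 8.5% in these data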;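 further: 0% = DMSO-only wells as the low control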
# Target sequence (P78536 215-824 limits assumed): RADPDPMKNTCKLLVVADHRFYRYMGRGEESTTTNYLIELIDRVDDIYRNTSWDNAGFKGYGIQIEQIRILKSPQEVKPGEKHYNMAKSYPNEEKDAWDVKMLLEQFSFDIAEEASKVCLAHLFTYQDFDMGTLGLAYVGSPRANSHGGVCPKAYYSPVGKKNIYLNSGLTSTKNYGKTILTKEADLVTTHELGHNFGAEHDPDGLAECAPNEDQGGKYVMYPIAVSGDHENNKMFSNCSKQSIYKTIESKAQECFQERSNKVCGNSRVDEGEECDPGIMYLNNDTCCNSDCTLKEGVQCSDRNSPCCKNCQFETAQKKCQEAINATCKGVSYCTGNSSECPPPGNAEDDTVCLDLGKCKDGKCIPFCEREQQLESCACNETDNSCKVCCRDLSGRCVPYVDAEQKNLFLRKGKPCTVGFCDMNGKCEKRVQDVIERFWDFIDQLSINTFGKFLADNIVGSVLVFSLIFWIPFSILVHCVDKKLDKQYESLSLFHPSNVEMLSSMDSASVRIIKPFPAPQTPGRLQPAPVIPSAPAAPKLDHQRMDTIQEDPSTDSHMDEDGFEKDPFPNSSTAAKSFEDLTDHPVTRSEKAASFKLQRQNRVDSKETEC
# CaV13 ICDI inh: Primary screen for inhibitors of IQ motif and Ca2+-dependent inactivation inhibitor domain binding in CACNA1D, Förster resonance energy transfer in living cells, …; 340,000 tested, 0.098% active; inhibition, % at 12.3 µM; HEK cells, CFP/YFP FRET ICDI-IQ, plate reader, 10 min; percent FRET-ratio fall versus neutral wells; AID 743397;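 active means mean replicate inhibition of at least 30% and at least 1% of replicates passing that level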;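 further: 0% = median of the neutral control wells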
# NRP1-CendR mod: modulators of CendR peptide binding to human neuropilin-1 | inhibition, % at 25 µM | FAM-RPARPAR peptide binding to NRP-1, fluorescence polarization | 360,000 tested, 0.85% active | AID 602438 | O14786;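 active means inhibition or corrected inhibition above about 18%, plus a signal ratio from 0.5 to 1.5, limit read from the data, passing the limit was not always enough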
# FAS-TE inh: inhibitors of human fatty acid synthase thioesterase domain. P49327. recombinant FAS-TE, OMFH fluorogenic substrate, fluorescence endpoint. inhibition, % at 15 µM. 360,000 tested, 0.67% active. AID 602261;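 active means compounds whose normalised, plate-corrected inhibition of enzyme fluorescence in the single-dose primary screen is 50% or more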;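 further: 0% = DMSO with enzyme and 100% = substrate without enzyme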
# FAS-TE inh conf: confirmation of human fatty acid synthase thioesterase inhibitors; 2,300 tested, 45% active; recombinant FAS-TE, OMFH fluorogenic substrate, fluorescence; inhibition, % at 15 µM; shares compounds with FAS-TE inh;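 active means compounds inhibiting the enzyme by at least 50% at 15 µM in any one of the replicates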;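 further: 0% = enzyme with DMSO only and 100% = wells lacking enzyme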
# ADAM10 confirm: human ADAM10 inhibition, confirmation; shares compounds with ADAM10 inh; ADAM10 QFRET peptide cleavage, EDANS fluorescence; inhibition, % at 6.95 µM; 2,100 tested, 1% active; AID 743208;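 active means inhibition above about 20% chosen separately for each screening run, limit read from the data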;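 further: 0% = DMSO wells and 100% = marimastat wells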
# ADAM17 ctr: inhibits human ADAM17 in ADAM10 exosite counter-screen; AID 743214; inhibition, % at 6.95 µM; shares compounds with ADAM10 inh; ADAM17 QFRET peptide cleavage, EDANS fluorescence; 2,100 tested, 0.5% active;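 active means mean triplicate inhibition above the solvent-only control wells' mean plus 3 SD, cut at about 12% in these data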;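 further: 0% = DMSO wells and 100% = marimastat wells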
# ADAM10 ctr: ADAM10 inhibition, counter-screen for ADAM17 exosite hits | shares compounds with ADAM17 inh | recombinant ADAM10, EDANS/DABCYL FRET peptide cleavage, 3 h | inhibition, % at 6.95 µM | 2,900 tested, 47% active | AID 743256;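 active means mean inhibition over the triplicate runs exceeds the activity threshold set in the earlier primary screen, cut at about 20% in these data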;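 further: 0% = DMSO wells and 100% = marimastat wells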
# ADAM17 confirm: confirmation of inhibitors of human ADAM17. AID 743257. inhibition, % at 6.95 µM. recombinant ADAM17, EDANS/DABCYL QFRET peptide cleavage. shares compounds with ADAM17 inh. 2,900 tested, 65% active;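 active means mean inhibition across replicates above the hit cutoff set in the primary screen, cut at about 8.5% in these data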;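 further: 0% = DMSO wells and 100% = marimastat wells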
# The depositor's hits bear a star; i = inactive; . = not tested or not shown.
SMILES,ADAM10 inh,Arrestin-AP2 inh,ADAM17 inh,CaV13 ICDI inh,NRP1-CendR mod,FAS-TE inh,FAS-TE inh conf,ADAM10 confirm,ADAM17 ctr,ADAM10 ctr,ADAM17 confirm
O=C(Cn1nc(-c2ccccc2)c2ccccc2c1=O)Nc1ccc(F)cc1,9,-2,1,20,4,-1,.,.,.,.,.
CCO[C@H]1OC(C(=O)NCc2nc3ccccc3[nH]2)=C[C@@H](c2ccc(C(F)(F)F)cc2)[C@@H]1CCCO,17,1,2,-11,-2,9,.,.,.,.,.
O=C(OCC#CCSc1nnc(-c2cccc3ccccc23)o1)C1CCCC1,-43,.,-11,.,.,.,.,.,.,.,.
CC(C)(C)N1Cc2nnn(Cc3ccccc3)c2-c2cc(N3CCCC3)ccc2S1(=O)=O,-49,.,-16,.,.,.,.,.,.,.,.
Cc1ccc(CN2CC(=O)N3[C@H]4c5cc(Cl)ccc5OC[C@@H]4[C@H](c4ccccc4)[C@]3(C)C2=O)cc1,15,24,9.4*,-10,9,84*,17,.,.,8,7
CC(=O)NC(c1ccccc1)c1cc([N+](=O)[O-])c2cccnc2c1O (centres undefined),15,26,0,-1,9,5,.,.,.,.,.
COCCOc1ccc(C(F)(F)F)cc1NC(=O)COC(=O)c1cc([N+](=O)[O-])ccc1N1CCOCC1,22*,-8,8.9*,-4,2,72*,30*,2,0,17,8.9*
Cc1ccc(C(=O)CC2C(=O)N(c3ccccc3)C(=S)N2c2ccccc2)cc1 (centres undefined),16,4,9.3*,-4,-7,53*,16,.,.,44*,19*
COc1ccc(-c2ccc(-c3noc(-c4ccc(OC)c(OC)c4)n3)c(OC)n2)cc1,-13,.,-5,-8,.,.,.,.,.,.,.
Cc1cccc(NS(=O)(=O)c2ccc3[nH]c(=O)cc(C(=O)OC(C)C(=O)Nc4ccc([N+](=O)[O-])cc4)c3c2)c1 (centres undefined),25*,-1,15*,-5,12,87*,93*,10,4,4,12*
COc1cc2c(cc1NC(=O)COC(=O)[C@@H](NS(=O)(=O)c1ccccc1)C(C)C)oc1ccccc12,19,-5,11*,-8,-5,67*,-5,.,.,-5,5
COc1ccc2c(c1)OC[C@H]1[C@H]2N2C(=O)CN(Cc3ccc(Cl)cc3)C(=O)[C@@]2(C)[C@H]1c1ccccc1,16,19,9.9*,-11,-20,75*,29,.,.,29*,13*
Cc1ccc(-c2cc(-c3ccc(C)cc3O)[nH]n2)cc1,33*,8,12*,-2,-8,17,.,9,3,25*,14*
O=[N+]([O-])c1ccc(N2CCOCC2)cc1O,1,-4,-1,6,-2,-5,.,.,.,.,.
Cc1nnc(SCC(=O)N(Cc2ccccc2)C(C)(C)C)[nH]c1=O,2,-20,3,-4,19,-4,.,.,.,.,.
CCNC(=O)C1(C)CCCN(C(=O)c2cc(C)nn2C(C)(C)C)C1 (centres undefined),-7,.,-4,-5,0,-8,.,.,.,.,.
COc1ccc(NC(=O)C(Sc2nnc(-c3ccncc3)n2-c2ccccc2C)c2ccccc2)cc1Cl (centres undefined),28*,-20,15*,-4,-1,56*,15,7,2,30*,15*
COc1ccc(-c2ccc(-c3noc(-c4cccc(OC)c4)n3)c(OC)n2)cc1,39*,0,-4,-10,-7,32,.,73*,42*,.,.
O=S1(=O)c2cc(Cl)ccc2N2CC[C@H](C2)N1Cc1ccc(Cl)c(Cl)c1,-13,.,-6,-5,.,.,.,.,.,.,.
O=C1OCCN1C(=O)[C@H]1[C@H](c2ccc([N+](=O)[O-])cc2)C(c2ccccc2)=NN1c1ccc(Br)cc1,17,4,11*,-8,-7,90*,12,.,.,15,12*
Fc1c(F)c(C(F)(F)F)c(F)c(F)c1N/N=C\c1cccs1,24*,4,9.8*,-5,-8,63*,51*,14,4,32*,19*
CC(=O)Nc1cccc(C(=O)NN2C(=O)NC3(CCC(C)CC3)C2=O)c1 (centres undefined),-11,.,-3,-6,-1,-4,.,.,.,.,.
O=C1c2ccccc2C(=O)N1CCCCN(C(=O)c1ccco1)c1ccc(Cl)cc1,5,7,-3,.,7,16,.,.,.,.,.
O=S(Cc1ccc(Cl)cc1)c1ccccc1 (centres undefined),-5,4,-2,-10,5,-4,.,.,.,.,.
O=C(Nc1cnn(Cc2ccc(F)cc2)c1)C(c1ccccc1)c1ccccc1,23*,3,14*,-5,10,32,.,3,1,22*,14*
COc1ccc2c(c1)[C@H]1[C@H](CO2)[C@H](c2ccccc2)[C@]2(C)C(=O)Nc3cc(F)ccc3C(=O)N12,13,0,10.0*,-10,9,54*,30,.,.,-10,0
O=C(Cc1ccccc1)NC1CCN(C(=O)NCc2ccccc2)CC1,3,2,-1,-3,-14,-7,.,.,.,.,.
O=C(CSc1nc2ccccc2c(=O)n1-c1ccccc1Cl)Nc1cccc(S(=O)(=O)N2CCOCC2)c1,17,6,9.5*,-5,-6,95*,26,.,.,18,13*
CC(C)C[C@H](NC(=O)c1nc[nH]c1C(=O)NCC(=O)OCc1ccccc1)C(=O)OCc1ccccc1,45*,-9,24*,-7,8,24,.,6,2,36*,21*
O=C(COc1cccc(OC(F)F)c1)Nc1ccc(SC(F)F)cc1,14,13,6,-4,9,29,.,.,.,.,.

# Source: PubChem
